The list is not random: actives were taken first. Their share in the collection is about 3.7%.
Kir21 inh: inhibitors of mouse Kir2.1 inward-rectifier potassium channel; HEK293-Kir2.1, FluxOR thallium flux fluorescence; hits give low values; B-score at 10 µM; Inward rectifier potassium channel 2 (Mus musculus), P35561; actives 0.85% (n = 310,000);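 active means fluorescence ratio B-score at or below minus 3 SD of library scores, with starting-brightness B-score within 2 SD, cut at about -4.2 in these data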;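 further: channel flux triggered by added potassium and thallium sulfate stimulus; B-score of peak minus minimum fluorescence over baseline after thallium stimulus; more negative B-score means stronger Kir2.1 block with less thallium influx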
KCNK3 inh: human KCNK3 channel inhibitors, primary screen, CHO cells, FluxOR thallium flux, B-score; actives 0.84% (n = 340,000); FluxOR fluorescence; hits give low values; B-score at 10 µM; AID 602410, 2012; Potassium channel subfamily K member 3 (Homo sapiens), O14649;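 active means B-score under library mean minus 4 SD, starting fluorescence ratio at most library mean plus 5 SD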;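 further: more negative B-score means stronger inhibition of thallium flux through KCNK3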
KCNQ1 act: potentiators or activators of KCNQ1 channel, primary screen, cell-based, thallium flux, high-throughput | Potassium voltage-gated channel subfamily KQT member 1 (Homo sapiens), P51787 | CHO-K1 KCNQ1, thallium flux FluxOR fluorescence; hits give high values | B-score at 10 µM | actives 0.35% (n = 310,000) | AID 2648, 2010;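 active means fluorescence ratio B-score, a plate-corrected score, at least three library SD, with initial intensity B-score within 5 SD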
Target sequence (P51787 whole entry, looked up): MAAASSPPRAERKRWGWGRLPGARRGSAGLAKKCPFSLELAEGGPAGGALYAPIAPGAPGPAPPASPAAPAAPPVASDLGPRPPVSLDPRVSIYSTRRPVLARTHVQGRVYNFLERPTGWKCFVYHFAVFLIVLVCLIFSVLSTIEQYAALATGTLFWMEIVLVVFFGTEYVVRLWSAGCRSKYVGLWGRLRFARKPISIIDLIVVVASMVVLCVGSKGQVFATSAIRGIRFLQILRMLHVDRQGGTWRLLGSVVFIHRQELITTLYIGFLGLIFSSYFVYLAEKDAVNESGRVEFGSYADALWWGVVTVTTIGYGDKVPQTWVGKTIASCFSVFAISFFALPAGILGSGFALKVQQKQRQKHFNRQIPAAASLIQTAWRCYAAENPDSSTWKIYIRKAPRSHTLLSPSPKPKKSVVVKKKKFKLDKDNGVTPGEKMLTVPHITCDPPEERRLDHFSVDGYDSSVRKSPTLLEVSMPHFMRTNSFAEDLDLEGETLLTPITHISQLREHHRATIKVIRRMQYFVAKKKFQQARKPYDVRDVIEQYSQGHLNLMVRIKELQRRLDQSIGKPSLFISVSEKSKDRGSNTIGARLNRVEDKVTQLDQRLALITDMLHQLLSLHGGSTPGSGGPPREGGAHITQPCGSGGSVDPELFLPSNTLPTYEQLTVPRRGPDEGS
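assay system = KCNQ1-transfected CHO-K1 cells | medium = assay buffer with matched DMSO | probe or stimulus = depolarizing K+/Tl+ stimulus, K2SO4 and Tl2SO4 each 12.5 mM in 5x stock | dosing = single dose | incubation = dye 90 min, compound 20 min, room temperature | detection = kinetic FluxOR fluorescence, 10 s baseline plus 110 s post-stimulus | evaluation = ratio B score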
hERG rescue: hERG rescue from dofetilide block, primary screen, cell-based, CHO-hERG, FluxOR thallium flux, dofetilide IC70; dofetilide IC70 present; activation (rescue from dofetilide block), less the hit threshold, % at 10 µM; actives 0.51% (n = 310,000); Voltage-gated inwardly rectifying potassium channel KCNH2 (Homo sapiens), Q12809;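 active means activation above the mean of controls blocked by dofetilide plus 5 SD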;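 further: thallium influx through hERG after potassium depolarization seen as dye fluorescence rise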
KCNK9 inh: KCNK9 potassium channel inhibitors, primary screen, HEK293 cells, thallium flux; Potassium channel subfamily K member 9 (Homo sapiens), Q9NPC2; FluxOR thallium flux fluorescence; hits give low values; B-score at 10 µM; actives 1.2% (n = 310,000); AID 488922, 2010;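 active means ratio B-score over 3 SD below the library mean, with starting fluorescence within 5 SD of its mean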;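 further: negative B-score means less thallium flux so channel inhibition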
KCNQ1 block: inhibitors of human KCNQ1 channel, primary screen, cell-based, thallium flux, high-throughput; Potassium voltage-gated channel subfamily KQT member 1 (Homo sapiens), P51787; CHO-K1 KCNQ1, FluxOR thallium flux fluorescence; hits give high values; B-score at 10 µM; actives 1.3% (n = 310,000); AID 2642, 2010;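 active means compounds whose thallium flux B-score, printed positive for inhibition, exceeds three library SD while starting fluorescence stays within three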;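 further: channel opened by potassium depolarization with thallium stimulus after 20 min compound exposure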
KCNK9 inh conf: KCNK9 potassium channel inhibitors, confirmation, HEK293 cells, thallium flux, duplicate; shares compounds with KCNK9 inh; FluxOR thallium flux fluorescence; inhibition, % at 10 µM; actives 43% (n = 4,900);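 active means thallium signal inhibited by more than 5 SD of the compound-free buffer control wells, on both duplicate plates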;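 further: 0% = assay buffer control wells without compound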
Kir2-1 spec: mouse Kir2.1 channel inhibition, confirmation, selectivity assay for KCNK9 modulator project, cell-based, HEK293, thallium flux. shares compounds with KCNK9 inh. Kir2.1 cells, FluxOR thallium flux fluorescence. inhibition, % at 10 µM. actives 4% (n = 4,900). AID 492993, 2010;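 active means thallium signal drop more than 5 SD beyond the mean of the no-compound control wells, seen in both duplicate plates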;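 further: signal is fluorescence rise after thallium addition divided by baseline fluorescence; plate controls were assay buffer only for no effect and full block by chlorpromazine control for full effect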
HEK293 Tl ctr: thallium flux in non-induced HEK293 cells, confirmation, counter-screen for KCNK9 inhibitor project, cell-based, second counter screen, non-induced KCNK9-HEK293. shares compounds with KCNK9 inh. FluxOR thallium flux. actives 40% (n = 4,900). AID 492997, 2010. inhibition, % at 10 µM;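 active means thallium signal drop beyond 5 SD of the untreated control mean, on both duplicate plates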;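 further: plate controls were buffer only IC0 wells for no effect and SID17386958 at its maximal inhibitory level for full effect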
The depositor's hits bear a star; i = inactive; nt = not tested or not shown.

SMILES | Kir21 inh | KCNK3 inh | KCNQ1 act | hERG rescue | KCNK9 inh | KCNQ1 block | KCNK9 inh conf | Kir2-1 spec | HEK293 Tl ctr
COc1cccc(C(=O)Nc2nnc(SCC(=O)NC3CCCC3)s2)c1 | 0.12 | i | i | -5 | i | i | nt | nt | nt
COc1ccccc1CNC(=O)CCCN1C(=O)COc2ccc(C)cc21 | -0.55 | i | i | -8 | i | i | i | i | i
CCC(C)Sc1ccc(-c2nc3ccccn3c2NCc2ccccc2)cc1OC (centres undefined) | nt | i | nt | nt | nt | nt | nt | nt | nt
CC(C)C(=O)N1CCN(c2ccccc2NC(=O)c2ccc(C#N)cc2F)CC1 | -1.1 | i | i | -20 | i | i | i | i | i
Cc1cccc(C2NC(c3cccc(C)c3)C([N+](=O)[O-])C(C)(C)C2[N+](=O)[O-])c1 (centres undefined) | 0.65 | i | i | -1 | i | i | i | i | i
CN(C)CCNC(=O)c1csc(Nc2cccc3ccccc23)n1 | 0.29 | i | i | -4 | i | i | nt | nt | nt
O=C1COc2ccc(C(=O)/C=C/c3ccccc3)cc2N1 | -0.63 | i | i | -2 | i | i | nt | nt | nt
CCN1CCc2c(OCc3ccccc3)cccc2C1=O | 0.93 | i | i | -11 | i | i | nt | nt | nt
CCCCSc1nnc(-c2ccccc2)c2ccccc12 | -1.1 | i | i | -17 | -15* | i | 38%* | i | 42%*
Cc1ccc(COc2cccc3c2CCN(Cc2ccc(F)cc2)C3=O)cc1 | 0.03 | i | i | -21 | -10* | i | 74%* | i | 41%*
Cc1cc2c(cc1S(=O)(=O)N1CCN(c3cccc(C)c3C)CC1)OCC(=O)N2 | 1.1 | i | i | -4 | i | i | nt | nt | nt
CCOC(=O)c1c(NC(=O)CSc2c[nH]c3ccccc23)sc2c1CCCC2 | -0.32 | i | i | -8 | i | i | i | i | i

Assay outcomes as filed in PubChem.
